# Published values pooled from the literature.
# Target: Alpha-2B adrenergic receptor (ADRA2B, Homo sapiens, UniProt P18089)
# Tested at: 10 µM
# One construct used (P18089 1-450): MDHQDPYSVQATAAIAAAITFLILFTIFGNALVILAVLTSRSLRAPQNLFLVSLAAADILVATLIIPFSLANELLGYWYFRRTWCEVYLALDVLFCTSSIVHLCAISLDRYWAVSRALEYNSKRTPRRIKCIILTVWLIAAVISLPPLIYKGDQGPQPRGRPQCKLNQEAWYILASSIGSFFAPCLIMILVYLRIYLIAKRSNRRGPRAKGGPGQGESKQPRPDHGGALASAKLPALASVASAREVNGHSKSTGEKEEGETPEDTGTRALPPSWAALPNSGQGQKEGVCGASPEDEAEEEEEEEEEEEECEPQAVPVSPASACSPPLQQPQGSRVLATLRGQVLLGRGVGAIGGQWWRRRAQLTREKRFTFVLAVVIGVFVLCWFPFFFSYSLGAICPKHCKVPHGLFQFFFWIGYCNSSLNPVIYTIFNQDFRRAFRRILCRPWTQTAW
SMILES,read-out,method,inhibition [%]
N#Cc1cc(Cn2c(N3CCCC3)nc3ccccc32)ccc1F,ligand displacement,,18.7
CN(C)C(=O)Cn1cc(-c2nc(C3(c4ccc(-c5cnc(N)nc5)cc4)CC3)no2)cn1,cell-free assay,,-3.57
O=[N+]([O-])C1=Cc2cc(I)ccc2OC1C(F)(F)F (stereo not drawn),ligand displacement,radioligand,66
O=C(NNS(=O)(=O)c1ccccc1F)c1cc(F)cc(-c2ccccn2)c1,cell-free assay,,-3.78
Oc1cccc(Nc2nc(-c3ccc(F)cc3F)cs2)c1,cell-free assay,,-29.7
CCCNc1nc2ccccc2n1Cc1ccc(Cl)cc1,ligand displacement,,83
COc1cc(NC(C)=O)c(Cl)cc1C(=O)Nc1nccs1,cell-free assay,,-12.7
O=C1c2ccccc2C(=O)N1CC#Cc1ccc2c(c1)C=C([N+](=O)[O-])C(C(F)(F)F)O2 (stereo not drawn),ligand displacement,radioligand,70
CCN(CC)c1ccc(C2Nc3ccc(C(=O)c4ccccc4)cc3NC3=C2C(=O)CC(C)(C)C3)cc1 (stereo not drawn),ligand displacement,radioligand,-8
